Data on twelve molecules can be found in ChEMBL document CHEMBL1250476, “Synthesis and antifungal evaluation of novel triazole derivatives as inhibitors of cytochrome P450 14alpha-demethylase” (2010).

What all share (format): functional
The subject of assay [1] is Candida albicans. In words: Antifungal activity against Candida albicans Y0109 after 24 hrs by micro-broth dilution method. Particulars: Y0109, 24 h. An outline of the steps: (§1)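 Broth microdilution per NCCLS on Candida albicans. Compounds were dissolved in DMSO, serially diluted in growth medium, inoculated and incubated at 35 °C. Growth was read at 24 h, and MIC80 was taken as the first well with about 80% growth reduction relative to the drug-free control. Values are the mean of three replicates.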

Assay [2] concerns Candida parapsilosis. The assay can be described thus: Antifungal activity against Candida parapsilosis by micro-broth dilution method. Particulars: Lodderomyces parapsilosis. The procedure, abridged:
(§2)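 MIC80 by broth microdilution in 96-well format following NCCLS. Compounds were dissolved in DMSO, serially diluted in growth medium, inoculated and incubated at 35 °C. The endpoint was the first well with about 80% growth reduction versus the drug-free well. Values are means of three replicate tests.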
(In general: Dilution methods test growth across graded concentrations, often in twofold steps.)

Assay [3] has as its system Aspergillus fumigatus. The assay can be described thus: Antifungal activity against Aspergillus fumigatus by micro-broth dilution method. The procedure, abridged: as §2
The subject of assay [4] is Cryptococcus neoformans. In words: Antifungal activity against Cryptococcus neoformans after 72 hrs by micro-broth dilution method. The procedure, abridged:
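Cryptococcus neoformans tested by NCCLS micro-broth dilution. Compounds were dissolved in DMSO, serially diluted in medium, inoculated and incubated at 35 °C. MIC80 was read at 72 h as the first well showing approximately 80% growth reduction compared with the drug-free well. Values are the mean of three replicate tests.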

Assay [5] concerns Candida albicans. In words: Antifungal activity against Candida albicans SC5314 after 24 hrs by micro-broth dilution method. Particulars: SC5314, 24 h. An outline of the steps: as §1
Assay [6] deals with Candida tropicalis. In words: Antifungal activity against Candida tropicalis by micro-broth dilution method. An outline of the steps:
as §2

Assay [7] deals with Trichophyton rubrum. The assay can be described thus: Antifungal activity against Trichophyton rubrum by micro-broth dilution method. The procedure, abridged: as §2
Assay [8] concerns Kluyveromyces marxianus. In words: Antifungal activity against Candida kefyr by micro-broth dilution method. The procedure, abridged: as §2

The structures appear in SMILES notation. Converted amounts (≈) assume the structure as drawn.

For the molecule `OC(CN(Cc1cn(Cc2c(Cl)cccc2Cl)nn1)C1CC1)(Cn1cncn1)c1ccc(F)cc1F` (stereo unspecified), the minimum inhibitory concentration (MIC) (as a rule, the lowest concentration found to suppress growth) was 0.0625 µg/mL (≈ 0.117 µM) in assay [1]; 4 µg/mL (≈ 7.49 µM) in assay [2]; more than 64 µg/mL in assay [3]; 64 µg/mL (≈ 120 µM) in assay [4]; 4 µg/mL (≈ 7.49 µM) in assay [5]; 4 µg/mL (≈ 7.49 µM) in assay [6]. Also, the MIC came out at 1 µg/mL (≈ 1.87 µM) in assay [7] and 0.25 µg/mL (≈ 0.468 µM) in assay [8].
On to `O=[N+]([O-])c1cccc(Cn2cc(CN(CC(O)(Cn3cncn3)c3ccc(F)cc3F)C3CC3)nn2)c1` (stereo unspecified), for which the MIC in assay [1] is 0.0625 µg/mL (≈ 0.122 µM); in assay [2], 8 µg/mL (≈ 15.7 µM); in assay [3] it was more than 64 µg/mL; in assay [4], 64 µg/mL (≈ 125 µM); in assay [5], 4 µg/mL (≈ 7.84 µM); in assay [6], 4 µg/mL (≈ 7.84 µM). Further, the MIC in assay [7] turned out to be 0.25 µg/mL (≈ 0.49 µM); in assay [8], 0.0156 µg/mL (≈ 0.0306 µM).
With `CC(C)N(Cc1cn(Cc2ccc(C#N)cc2)nn1)CC(O)(Cn1cncn1)c1ccc(F)cc1F` (stereo unspecified), the minimal inhibitory concentration (MIC) is 0.0156 µg/mL (≈ 0.0317 µM) in assay [1]; 0.5 µg/mL (≈ 1.02 µM) in assay [2]; more than 64 µg/mL in assay [3]; 16 µg/mL (≈ 32.5 µM) in assay [4]; 1 µg/mL (≈ 2.03 µM) in assay [5]; less than 0.125 µg/mL in assay [6]. Moreover, the MIC in assay [7] was less than 0.125 µg/mL; in assay [8] it was 0.25 µg/mL (≈ 0.508 µM).
As to `OC(CN(Cc1cn(Cc2ccccc2Br)nn1)C1CC1)(Cn1cncn1)c1ccc(F)cc1F` (stereo unspecified), the MIC in assay [1] was 16 µg/mL (≈ 29.4 µM); in assay [2], 2 µg/mL (≈ 3.67 µM); in assay [3] it was more than 64 µg/mL; in assay [4] it was 64 µg/mL (≈ 118 µM); in assay [5], 0.25 µg/mL (≈ 0.459 µM); in assay [6], 2 µg/mL (≈ 3.67 µM). The MIC was 2 µg/mL (≈ 3.67 µM) in assay [7] and 0.0625 µg/mL (≈ 0.115 µM) in assay [8].
For `CC(C)N(Cc1cn(Cc2cccc(Br)c2)nn1)CC(O)(Cn1cncn1)c1ccc(F)cc1F` (stereo unspecified), the minimum inhibitory concentration (MIC) is 1 µg/mL (≈ 1.83 µM) in assay [1]; 0.0156 µg/mL (≈ 0.0285 µM) in assay [2]; more than 64 µg/mL in assay [3]; 1 µg/mL (≈ 1.83 µM) in assay [4]; 0.25 µg/mL (≈ 0.458 µM) in assay [5]; 0.25 µg/mL (≈ 0.458 µM) in assay [6]. The minimal inhibitory concentration (MIC) is 0.0625 µg/mL (≈ 0.114 µM) in assay [7] and 0.0039 µg/mL (≈ 0.00714 µM) in assay [8].
Regarding `C[C@@H]1[C@H](O)[C@@H](C)/C=C/C=C/C=C/C=C/C=C/C=C/C=C/[C@H](O[C@@H]2O[C@H](C)[C@@H](O)[C@H](N)[C@@H]2O)C[C@@H]2O[C@](O)(C[C@@H](O)C[C@@H](O)[C@H](O)CC[C@@H](O)C[C@@H](O)CC(=O)O[C@H]1C)C[C@H](O)[C@H]2C(=O)O` [AMPHOTERICIN B], the MIC in assay [1] is 4 µg/mL (≈ 4.33 µM); in assay [2] it was 0.125 µg/mL (≈ 0.135 µM); in assay [3] it was 32 µg/mL (≈ 34.6 µM); in assay [4] it was 4 µg/mL (≈ 4.33 µM); in assay [5], 8 µg/mL (≈ 8.66 µM); in assay [6] it was 0.25 µg/mL (≈ 0.271 µM). The values for the MIC in assay [7] and in assay [8] were 1 µg/mL (≈ 1.08 µM) and 0.25 µg/mL (≈ 0.271 µM), respectively.
As to `Cc1cccc(Cn2cc(CN(CC(O)(Cn3cncn3)c3ccc(F)cc3F)C3CC3)nn2)c1` (stereo unspecified), the MIC is 0.0156 µg/mL (≈ 0.0325 µM) in assay [1]; less than 0.125 µg/mL in assay [2]; 64 µg/mL (≈ 133 µM) in assay [3]; 2 µg/mL (≈ 4.17 µM) in assay [4]; 0.5 µg/mL (≈ 1.04 µM) in assay [5]; less than 0.125 µg/mL in assay [6]. The MIC was less than 0.125 µg/mL in assay [7] and 0.0156 µg/mL (≈ 0.0325 µM) in assay [8].
Turning to `CC(C)N(Cc1cn(Cc2cccc(C#N)c2)nn1)CC(O)(Cn1cncn1)c1ccc(F)cc1F` (stereo unspecified), the MIC in assay [1] is 0.0625 µg/mL (≈ 0.127 µM); in assay [2] it was 16 µg/mL (≈ 32.5 µM); in assay [3], more than 64 µg/mL; in assay [4], 64 µg/mL (≈ 130 µM); in assay [5] it was less than 0.125 µg/mL; in assay [6], 16 µg/mL (≈ 32.5 µM). Also, the MIC in assay [7] was found to be 16 µg/mL (≈ 32.5 µM); in assay [8] it was 0.25 µg/mL (≈ 0.508 µM).
On to `O=[N+]([O-])c1ccc(Cn2cc(CN(CC(O)(Cn3cncn3)c3ccc(F)cc3F)C3CC3)nn2)cc1` (stereo unspecified), for which the minimum inhibitory concentration (MIC) in assay [1] is 0.25 µg/mL (≈ 0.49 µM); in assay [2], 1 µg/mL (≈ 1.96 µM); in assay [3], more than 64 µg/mL; in assay [4], 16 µg/mL (≈ 31.3 µM); in assay [5], less than 0.125 µg/mL; in assay [6], 0.25 µg/mL (≈ 0.49 µM). The values for the MIC in assay [7] and in assay [8] were 0.5 µg/mL (≈ 0.979 µM) and 0.0039 µg/mL (≈ 0.00764 µM), respectively.
For `CC(C)N(Cc1cn(Cc2cccc(Cl)c2)nn1)CC(O)(Cn1cncn1)c1ccc(F)cc1F` (stereo unspecified), the MIC in assay [1] was 0.0156 µg/mL (≈ 0.0311 µM); in assay [2], 4 µg/mL (≈ 7.97 µM); in assay [3], more than 64 µg/mL; in assay [4] it was 32 µg/mL (≈ 63.7 µM); in assay [5] it was less than 0.125 µg/mL; in assay [6], 2 µg/mL (≈ 3.98 µM). Besides, the values for the MIC in assay [7] and in assay [8] were 2 µg/mL (≈ 3.98 µM) and 0.25 µg/mL (≈ 0.498 µM), respectively.
Regarding `CC(C)N(Cc1cn(C2CCCCC2)nn1)CC(O)(Cn1cncn1)c1ccc(F)cc1F` (stereo unspecified), the MIC is 0.0625 µg/mL (≈ 0.136 µM) in assay [1]; 2 µg/mL (≈ 4.35 µM) in assay [2]; more than 64 µg/mL in assay [3]; 16 µg/mL (≈ 34.8 µM) in assay [4]; less than 0.125 µg/mL in assay [5]; 0.5 µg/mL (≈ 1.09 µM) in assay [6]. Further, the MIC stood at 1 µg/mL (≈ 2.18 µM) in assay [7] and 0.25 µg/mL (≈ 0.544 µM) in assay [8].
For the molecule `OC(CN(Cc1cn(Cc2ccc(F)cc2)nn1)C1CC1)(Cn1cncn1)c1ccc(F)cc1F` (stereo unspecified), the MIC is 0.25 µg/mL (≈ 0.517 µM) in assay [1]; 4 µg/mL (≈ 8.27 µM) in assay [2]; more than 64 µg/mL in assay [3]; 16 µg/mL (≈ 33.1 µM) in assay [4]; 1 µg/mL (≈ 2.07 µM) in assay [5]; 1 µg/mL (≈ 2.07 µM) in assay [6]. Further, the minimum inhibitory concentration (MIC) in assay [7] stood at 2 µg/mL (≈ 4.14 µM); in assay [8], 0.0625 µg/mL (≈ 0.129 µM).
